Our source for the IC50, Activity and inhibition values is ChEMBL document CHEMBL1158044, “Bioactive depsides and anthocyanins from jaboticaba (Myrciaria cauliflora)” (J Nat Prod, 2006).

The nature of series [1]: Antiradical activity assessed as DPPH radical scavenging activity. It counts as physicochemical. The method, boiled down: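 DPPH radical scavenging done per an earlier method with 400 µM DPPH. Tested on extracts, fractions and pure compounds, with gallic acid as positive control. IC50 reported.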
A short description of series [2]: Cytotoxicity against human HCT 116 cells after 72 hrs. As to conditions: HCT-116, 72 h. It counts as functional, cell-based. The method, boiled down:
(§1)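 Colon cancer cells (10 000) seeded in DMEM with 10% FBS. After 24 h, treated with 1, 5, 10, 30, 50 and 70 µM compound for 72 h in DMEM with 1% FBS. Cells washed with PBS, trypsinized and counted on a Coulter Counter. IC50 derived. EGCG and Polyphenon E served as positive controls.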

A short description of series [3]: Inhibition of IL8 production in human SAE cells at 100 uM. It is filed as functional. Also noted: Activity: scale not given: the % may be the effect or the level left. A digest of the protocol:
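Confluent human small airway epithelial cells (passages 4-8, 5% CO2, 37 °C) given compound at 100 µM without smoke extract. IL-8 in supernatant measured by ELISA after 24 h. Significance by two-sided Student's t-test at the 5% level.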

Series [4] can be described thus: Inhibition of IL8 production in cigarette smoke extract treated human SAE cells at 100 uM. Also noted: scale not given: the % may be the effect or the level left. It is filed as functional. A digest of the protocol:
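Primary human small airway epithelial cells, confluent, passages 4-8, kept in 5% CO2 at 37 °C. CSE made by drawing smoke of one unfiltered 2R1 reference cigarette through 25 mL DPBS, set to pH 7.4, filtered and diluted to 5% in growth medium. Compound (100 µM) added 30 min before 5% CSE. After 24 h, supernatant IL-8 read by ELISA. Two-sided Student's t-test, 5% level.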

The next series concerns SW480. Put plainly: Cytotoxicity against human SW480 cells after 72 hrs. It counts as functional, cell-based. Conditions: SW480, 72 h. A digest of the protocol: as §1
For another series, the system named is HT-29. Kind of series: Cytotoxicity against human HT-29 cells after 72 hrs. It counts as functional, cell-based. As to conditions: HT-29, 72 h. A digest of the protocol:
as §1

For the compound `O=C(O)Cc1c(O)cc(O)cc1OC(=O)c1ccc(O)c(O)c1`, the IC50 (in general, the concentration at which inhibition is half-maximal) in series [1] is 61.8 µM; in series [2], 30 µM. Further, the Activity in series [3] is on record as 74.9%; in series [4], 70.3%.
Regarding `OC[C@H]1O[C@@H](Oc2cc3c(O)cc(O)cc3[o+]c2-c2ccc(O)c(O)c2)[C@H](O)[C@@H](O)[C@@H]1O` [KUROMANIN], the 50% inhibitory concentration (IC50) (in series [2]; in the series on SW480; with HT-29) was 100 µM in each case. Also, the values for the Activity in series [3] and in series [4] were 65.3% and 36.4%, respectively.
Turning to `COC(=O)Cc1c(O)cc(O)cc1OC(=O)c1ccc(O)c(O)c1` [JABOTICABIN], the concentration for half-maximal inhibition (IC50) was found to be 51.4 µM in series [1] and 65 µM in the series on HT-29. For the same compound, the inhibition (usually the relative decrease from the control value, in per cent) at 100 µM in series [3] (Homo sapiens, SAE) was determined as 81.3%. The Activity in series [4] is 47.3%.
With `OC[C@H]1O[C@@H](Oc2cc3c(O)cc(O)cc3[o+]c2-c2cc(O)c(O)c(O)c2)[C@H](O)[C@@H](O)[C@@H]1O`, the 50% inhibitory concentration (IC50) in series [2] is 12 µM; with SW480, 20 µM. Besides, the Activity in series [4] is listed as 96%.
